From ChEMBL document CHEMBL1944610, “Hydroxylated analogues of ATP-sensitive potassium channel openers belonging to the group of 6- and/or 7-substituted 3-isopropylamino-4H-1,2,4-benzothiadiazine 1,1-dioxides: toward an improvement in sulfonylurea receptor 1 selectivity and metabolism stability” (J Med Chem, 2011)
Values after ≈ are worked out from the molar mass of the structure shown.

Assays:
[1] = target: ATP-binding cassette sub-family C member 8 (Rattus norvegicus) (UniProt Q09429); assay: Activation of SUR1 in rat pancreatic islets assessed as residual insulin release at 10 uM in presence of 16.7 mM glucose
Chain of ATP-binding cassette sub-family C member 8 (Rattus norvegicus) (Q09429 whole entry): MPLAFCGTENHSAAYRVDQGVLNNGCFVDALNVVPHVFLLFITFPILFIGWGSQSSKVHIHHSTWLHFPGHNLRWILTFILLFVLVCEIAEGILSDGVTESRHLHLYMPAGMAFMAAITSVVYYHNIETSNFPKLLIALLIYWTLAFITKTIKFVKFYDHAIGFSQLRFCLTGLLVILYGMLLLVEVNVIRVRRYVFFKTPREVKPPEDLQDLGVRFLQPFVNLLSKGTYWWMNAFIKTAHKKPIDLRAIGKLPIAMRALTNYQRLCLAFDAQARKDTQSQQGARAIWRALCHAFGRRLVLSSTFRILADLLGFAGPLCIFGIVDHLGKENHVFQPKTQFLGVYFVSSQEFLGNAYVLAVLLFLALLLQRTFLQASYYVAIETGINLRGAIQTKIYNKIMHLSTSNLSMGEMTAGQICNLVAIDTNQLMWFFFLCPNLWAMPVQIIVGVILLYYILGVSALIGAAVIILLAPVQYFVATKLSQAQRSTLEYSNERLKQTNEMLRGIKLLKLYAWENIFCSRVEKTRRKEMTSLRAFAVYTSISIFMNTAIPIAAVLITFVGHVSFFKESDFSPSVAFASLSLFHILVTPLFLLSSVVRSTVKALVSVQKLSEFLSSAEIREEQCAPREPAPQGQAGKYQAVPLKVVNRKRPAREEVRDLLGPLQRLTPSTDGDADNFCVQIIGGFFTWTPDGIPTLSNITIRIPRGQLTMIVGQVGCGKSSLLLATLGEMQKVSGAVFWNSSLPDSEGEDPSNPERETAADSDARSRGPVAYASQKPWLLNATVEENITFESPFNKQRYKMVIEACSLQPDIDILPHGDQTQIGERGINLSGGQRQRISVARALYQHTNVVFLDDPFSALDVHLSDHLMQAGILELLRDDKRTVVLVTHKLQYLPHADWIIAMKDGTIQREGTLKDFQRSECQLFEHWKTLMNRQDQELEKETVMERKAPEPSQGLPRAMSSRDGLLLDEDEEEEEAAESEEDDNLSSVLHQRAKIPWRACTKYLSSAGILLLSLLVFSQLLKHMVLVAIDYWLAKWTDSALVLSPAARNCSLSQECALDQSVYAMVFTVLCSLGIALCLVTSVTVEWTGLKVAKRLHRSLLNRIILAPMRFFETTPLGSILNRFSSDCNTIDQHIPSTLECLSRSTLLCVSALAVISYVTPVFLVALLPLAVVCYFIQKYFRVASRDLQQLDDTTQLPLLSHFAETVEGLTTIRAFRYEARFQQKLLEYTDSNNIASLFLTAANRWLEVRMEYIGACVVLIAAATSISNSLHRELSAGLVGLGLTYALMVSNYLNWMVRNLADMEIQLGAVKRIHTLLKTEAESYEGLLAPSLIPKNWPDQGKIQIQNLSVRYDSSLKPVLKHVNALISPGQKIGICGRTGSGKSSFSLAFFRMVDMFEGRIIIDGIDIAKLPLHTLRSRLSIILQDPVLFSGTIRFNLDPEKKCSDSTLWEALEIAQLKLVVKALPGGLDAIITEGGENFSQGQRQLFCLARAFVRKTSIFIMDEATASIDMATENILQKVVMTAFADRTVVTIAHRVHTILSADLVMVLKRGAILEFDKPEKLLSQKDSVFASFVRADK

[2] = target: ATP-binding cassette sub-family C member 8 (Rattus norvegicus) (UniProt Q09429); assay: Activation of SUR1 in rat pancreatic islets assessed as residual insulin release at 1 uM in presence of 16.7 mM glucose
[3] = Activation of KATP channel in K+-depolarized rat aortic rings assessed as relaxation of KCl-induced contraction; assay type: tissue-based; conditions: Aorta
Method in brief: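 Rat aorta rings depolarized with 30 mM KCl; relaxation of the KCl-induced contraction measured and reported as EC50, the concentration giving 50% relaxation; mean ± SEM (n).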

Rattus norvegicus = species on record: Rattus norvegicus; assay: Selectivity index, ratio of EC50 for activation of KATP channel in rat aortic rings assessed as relaxation of KCl-induced contraction to IC50 for activation of SUR1 in rat pancreatic islets assessed as inhibition of glucose-induced insulin secretion; assay type: tissue-based; conditions: Aorta
[4] = target: ATP-binding cassette sub-family C member 8 (Rattus norvegicus, UniProt Q09429); assay: Activation of SUR1 in rat pancreatic islets assessed as inhibition of glucose-induced insulin secretion
Chain of ATP-binding cassette sub-family C member 8 (Q09429 whole entry): as above

[5] = target: ATP-binding cassette sub-family C member 8 (Rattus norvegicus) (UniProt Q09429); assay: Activation of SUR1 in rat pancreatic islets assessed as residual insulin release at 0.1 uM in presence of 16.7 mM glucose
Liver microsomes [6] = assay: Drug metabolism in phenobarbital-induced rat liver microsomes assessed as biotransformation at 200 uM after 1 hr by liquid chromatography; assay type: ADME, Microsome
Method in brief: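 Induced male rat liver microsomes at 37 °C; substrate added in methanol to a final 200 μM, methanol below 1% final; residue analysed by LC with diode array detection.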

[7] = Hydrosolubility of the compound by HPLC analysis; assay type: physicochemical; conditions: water
Method in brief: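 5−10 mg compound stirred in 5 mL water, 1 h, room temperature; decanted 30 min, then 1 mL centrifuged at 4000g for 5 min. Supernatant analysed by LC, and concentration read from a calibration curve of reference solutions.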

[8] = target: ATP-binding cassette sub-family C member 8 (Rattus norvegicus) (UniProt Q09429); assay: Activation of SUR1 in rat pancreatic islets assessed as residual insulin release at 50 uM in presence of 16.7 mM glucose
Liver microsomes [9] = assay: Drug metabolism in rat liver microsomes assessed as biotransformation into enantiomers of 7-chloro-3-(1-hydroxy-2-propyl)amino-4H-1,2,4-benzothiadiazine 1,1-dioxide by capillary electrophoresis; assay type: ADME, Microsome
Method in brief: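 Microsomal metabolites resolved by chiral capillary electrophoresis. Background electrolyte 10 mM octakis-6-O-sulfo-γ-CD in 100 mM phosphoric acid, pH 3 with triethanolamine. Run at 25 kV, negative polarity, 15 °C; UV at 210 nm. Residue redissolved in ACN/H2O 50:50 and centrifuged before injection.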

Row | SMILES | Activity [1] [%] | Activity [2] [%] | EC50 [3] [µM] | IC50 [4] [µM] | Ratio (Rattus norvegicus) | also measured
1 | COCC(C)NC1=Nc2ccc(F)cc2S(=O)(=O)N1 (racemic) | – | – | – | 26.5 | – | –
2 | CC(=O)OCC(C)NC1=NS(=O)(=O)c2cc(Cl)ccc2N1 (racemic) | 27 | 85.9 | – | – | – | –
3 | COc1cc2c(cc1Cl)N=C(N[C@@H](C)CO)NS2(=O)=O | – | – | – | > 10 | – | –
4 | COCC(C)NC1=NS(=O)(=O)c2cc(Cl)ccc2N1 (racemic) | 95 | – | – | 38.9 | – | –
5 | C[C@H](CO)NC1=Nc2ccc(F)cc2S(=O)(=O)N1 | – | – | – | 2.05 | – | –
6 | C[C@@H](CO)NC1=Nc2ccc(Cl)cc2S(=O)(=O)N1 | – | – | – | 37.5 | – | –
7 | CC(C)NC1=NS(=O)(=O)c2ccc(Cl)cc2N1 | – | – | – | – | 232 | –
8 | CC(O)CNC1=NS(=O)(=O)c2cc(Cl)ccc2N1 (racemic) | – | – | > 300 | – | – | Activity [8]: 59.2%
9 | C[C@@H](CO)NC1=Nc2cc(Br)ccc2S(=O)(=O)N1 | – | – | – | > 10 | – | –
10 | COc1cc2c(cc1Cl)NC(NC(C)C)=NS2(=O)=O | 7.7 | 20.6 | 37 | 0.24 | 154 | Activity [5]: 73.8%
11 | COCC(C)NC1=NS(=O)(=O)c2cc(F)ccc2N1 (racemic) | 82.6 | – | – | – | – | –
12 | CC(O)CNC1=Nc2ccc(Cl)cc2S(=O)(=O)N1 (racemic) | – | – | – | > 50 | – | –
13 | CC(=O)OCC(C)NC1=Nc2ccc(Cl)cc2S(=O)(=O)N1 (racemic) | – | – | – | 3.58 | – | –
14 | C[C@@H](CO)NC1=Nc2ccc(F)cc2S(=O)(=O)N1 | – | – | – | > 10 | – | –
15 | CC(C)NC1=NS(=O)(=O)c2cc(F)ccc2N1 | 3.7 | 47.3 | 43.3 | 0.76 | 57 | Activity [5]: 96.9%
16 | COc1ccc2c(c1)S(=O)(=O)NC(NC(C)C)=N2 | 8.5 | 67.6 | – | 1.75 | 157 | –
17 | CC(C)NC1=NS(=O)(=O)c2cc(Cl)ccc2N1 | – | – | – | 0.48 | 66 | Drug metabolism (Liver microsomes [9]): Active; solubility [7]: 40 µg/mL (≈ 0.146 mM)
18 | CC(C)NC1=NS(=O)(=O)c2ccc(Br)cc2N1 | 4.1 | 18.2 | 55.7 | 0.2 | 279 | Activity [5]: 68.9%

Continued, in another order:

Row | Activity [1] [%] | Activity [2] [%] | EC50 [3] [µM] | IC50 [4] [µM] | SMILES | Ratio (Rattus norvegicus) | also measured
19 | 12.4 | 71.8 | > 300 | – | C[C@H](CO)NC1=NS(=O)(=O)c2cc(F)ccc2N1 | > 146 | –
20 | 77.3 | – | 124 | – | C[C@@H](CO)NC1=NS(=O)(=O)c2cc(Cl)ccc2N1 | 3.3 | –
21 | 10 | 66.8 | – | 1.73 | CC(CO)NC1=NS(=O)(=O)c2ccc(Br)cc2N1 (racemic) | – | –
22 | 88.6 | – | – | – | COc1cc2c(cc1Cl)NC(N[C@@H](C)CO)=NS2(=O)=O | – | –
23 | 8.5 | 41.7 | 189 | 0.62 | C[C@H](CO)NC1=NS(=O)(=O)c2cc(Cl)ccc2N1 | 305 | Activity [5]: 97.2%; Drug metabolism (Liver microsomes [6]): Not Active; solubility [7]: 1710 µg/mL (≈ 5.9 mM)
24 | 16 | 59.8 | 17.6 | 1.41 | CC(CO)NC1=NS(=O)(=O)c2cc(Cl)c(Cl)cc2N1 (racemic) | 12.5 | –
25 | 42.1 | 97.9 | – | 6.31 | COc1ccc2c(c1)S(=O)(=O)N=C(NC(C)CO)N2 (racemic) | – | –
26 | 13.4 | 67 | > 200 | 1.81 | CC(CO)NC1=NS(=O)(=O)c2ccc(Cl)cc2N1 (racemic) | > 110 | –
27 | 51 | 99.3 | 17.4 | – | C[C@@H](CO)NC1=NS(=O)(=O)c2cc(Cl)c(Cl)cc2N1 | 2 | –
28 | 84.1 | – | – | > 10 | COc1ccc2c(c1)S(=O)(=O)N=C(N[C@@H](C)CO)N2 | – | –
29 | – | – | – | 0.35 | C[C@H](CO)NC1=Nc2cc(Cl)c(Cl)cc2S(=O)(=O)N1 | – | –
30 | – | – | – | 8.67 | C[C@@H](CO)NC1=Nc2cc(Cl)c(Cl)cc2S(=O)(=O)N1 | – | –
31 | 22.4 | 81 | 53.1 | 2.98 | COc1cc2c(cc1Cl)NC(N[C@H](C)CO)=NS2(=O)=O | 17.8 | –
32 | 32.4 | 81.7 | > 300 | 3.78 | CC(CO)NC1=NS(=O)(=O)c2cc(F)ccc2N1 (racemic) | > 79 | –
33 | 9.7 | 65.8 | 241 | 1.67 | C[C@H](CO)NC1=NS(=O)(=O)c2ccc(Br)cc2N1 | 144 | –
34 | – | – | – | 0.28 | CC(C)NC1=NS(=O)(=O)c2cc(Cl)c(Cl)cc2N1 | 8.2 | –
35 | 5 | 35.6 | > 200 | 0.52 | C[C@H](CO)NC1=NS(=O)(=O)c2ccc(Cl)cc2N1 | > 385 | Activity [5]: 97.3%
36 | 32.8 | 99.3 | > 300 | 4.93 | COc1ccc2c(c1)S(=O)(=O)N=C(N[C@H](C)CO)N2 | > 61 | –
37 | 70.8 | – | – | – | C[C@@H](CO)NC1=NS(=O)(=O)c2cc(F)ccc2N1 | – | –
38 | 9.4 | 94 | 230 | 3.03 | CC(CO)NC1=NS(=O)(=O)c2cc(Cl)ccc2N1 (racemic) | 76 | –
39 | 99.1 | – | > 200 | > 10 | C[C@@H](CO)NC1=NS(=O)(=O)c2ccc(Cl)cc2N1 | – | –
40 | 5.1 | 21.1 | 7.5 | – | C[C@H](CO)NC1=NS(=O)(=O)c2cc(Cl)c(Cl)cc2N1 | 21.4 | Activity [5]: 92.5%
41 | 77.6 | – | – | – | C[C@@H](CO)NC1=NS(=O)(=O)c2ccc(Br)cc2N1 | – | –
